Values joined by “and” are separate entries in the source; they are usually repeats but may differ in a detail not shown here. Identical values can stand only once. Values belong to the molecule of their own block, whether it stands above or below them.
Assays:
Rattus norvegicus [1] = assay: Percent complete remission of DMBA-induced hormone dependent mammary carcinoma in rats at 2 mg/kg in 9 animals; type: functional
Method in brief: (§1)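 Sprague-Dawley rats bearing established DMBA-induced mammary carcinomas that arose 5–10 weeks after DMBA. Dosed sc as one daily dose Monday to Thursday and a double dose on Friday. Controls got vehicle alone. Tumor area was followed over treatment.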

Rattus norvegicus [2] = assay: Progressive DMBA-induced hormone dependent mammary carcinoma tumors in rats at 2 mg/kg in 9 animals; type: functional; method in brief: as §1
Rattus norvegicus [3] = assay: Change in body weight of DMBA-induced hormone dependent mammary carcinoma tumor bearing rats at 2 mg/kg after 7 day therapy in 9 animals; type: functional
Rattus norvegicus [4] = assay: New tumor development in DMBA-induced hormone dependent mammary carcinoma in rats at 6 mg/kg; type: functional; method in brief: as §1
Rattus norvegicus [5] = assay: Change in tumor area DMBA-induced hormone dependent mammary carcinoma tumor bearing rats at 2 mg/kg after 28 day therapy in 9 animals
Rattus norvegicus [6] = assay: Initial DMBA-induced hormone dependent mammary carcinoma tumors in rats at 6 mg/kg; type: functional; method in brief: as §1
Rattus norvegicus [7] = assay: Partial remission in DMBA-induced hormone dependent mammary carcinoma tumor bearing rats at 2 mg/kg in 9 animals; type: functional; method in brief: as §1
Rattus norvegicus [8] = assay: Static unchanged DMBA-induced hormone dependent mammary carcinoma tumors in rats at 2 mg/kg in 9 animals; type: functional; method in brief: as §1
[9] = target: T1, Estrogen receptor (Mus musculus) (UniProt O08537+P19785); assay: Anti-estrogenic activity in mouse uterotrophic assay at 25 ug as uterus dry weight (mg)/body weight (g) *100; type: functional, tissue-based
T1 sequence (O08537 whole entry, looked up): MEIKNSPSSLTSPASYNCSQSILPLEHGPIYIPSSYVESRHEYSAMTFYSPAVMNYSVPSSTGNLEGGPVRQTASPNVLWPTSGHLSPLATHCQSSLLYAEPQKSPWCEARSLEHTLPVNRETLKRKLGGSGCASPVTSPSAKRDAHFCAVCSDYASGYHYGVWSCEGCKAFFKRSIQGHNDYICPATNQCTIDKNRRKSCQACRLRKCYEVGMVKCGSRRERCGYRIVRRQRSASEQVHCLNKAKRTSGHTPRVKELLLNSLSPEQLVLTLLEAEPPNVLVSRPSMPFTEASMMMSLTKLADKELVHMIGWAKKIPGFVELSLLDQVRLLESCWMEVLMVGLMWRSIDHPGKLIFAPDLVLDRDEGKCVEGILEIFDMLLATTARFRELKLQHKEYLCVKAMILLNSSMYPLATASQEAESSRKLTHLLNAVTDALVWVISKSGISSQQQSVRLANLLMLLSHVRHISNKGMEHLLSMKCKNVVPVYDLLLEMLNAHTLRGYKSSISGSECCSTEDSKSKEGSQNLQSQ
T1 sequence (P19785 whole entry, looked up): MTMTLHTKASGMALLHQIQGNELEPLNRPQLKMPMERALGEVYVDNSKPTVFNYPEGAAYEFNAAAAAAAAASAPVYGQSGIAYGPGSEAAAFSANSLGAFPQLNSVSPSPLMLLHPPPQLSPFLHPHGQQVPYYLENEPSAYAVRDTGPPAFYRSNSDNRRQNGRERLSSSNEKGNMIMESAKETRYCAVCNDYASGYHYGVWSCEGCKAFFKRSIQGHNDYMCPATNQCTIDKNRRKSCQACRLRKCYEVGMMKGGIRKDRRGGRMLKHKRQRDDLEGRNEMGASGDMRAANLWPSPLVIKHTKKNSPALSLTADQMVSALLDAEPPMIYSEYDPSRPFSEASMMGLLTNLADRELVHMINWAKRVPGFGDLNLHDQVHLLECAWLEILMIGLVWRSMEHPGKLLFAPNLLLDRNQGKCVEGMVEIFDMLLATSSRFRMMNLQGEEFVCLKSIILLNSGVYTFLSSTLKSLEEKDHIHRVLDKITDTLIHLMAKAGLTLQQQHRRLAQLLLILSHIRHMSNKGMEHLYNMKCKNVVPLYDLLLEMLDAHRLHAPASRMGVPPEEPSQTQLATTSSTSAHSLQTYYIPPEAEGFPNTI
Method in brief: (§2)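 Mice dosed sc on 3 consecutive days (dose per animal), together with […] estrone per animal per day. Uterus dry weight (mg)/body weight (g) × 100 was taken 24 h after the last injection, as mean ± SD of 10 animals. Significance by Wilcoxon–Mann–Whitney U test.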

[10] = target: T1, Estrogen receptor (Mus musculus); assay: Anti-estrogenic activity in mouse uterotrophic assay at 1 ug as uterus dry weight (mg)/body weight (g) *100; type: functional, tissue-based; method in brief: as §2
[11] = target: T1, Estrogen receptor (Mus musculus); assay: Percent inhibition in anti-uterotrophic assay in mice at 25 ug; type: functional; method in brief: as §2
MDA-MB-231 [12] = assay: Growth inhibition of hormone independent MDA-MB 231 human breast cancer cells at 1x10E-5 M
[13] = target: T1, Estrogen receptor (Mus musculus); assay: Estrogenic activity in mouse uterotrophic assay at 0.2 ug as uterus dry weight (mg)/body weight (g) *100; type: functional, tissue-based
Method in brief: (§3)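 Mouse uterotrophic test with the compound alone given sc on 3 consecutive days (dose per animal). Uterus dry weight (mg)/body weight (g) × 100 was measured 24 h after the last injection, as mean ± SD of 10 animals. Significance by Wilcoxon–Mann–Whitney U test.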

MDA-MB-231 [14] = assay: (§4) Inhibition of [3H]thymidine incorporation into hormone independent MDA-MB 231 human breast cancer cells at 2x10E-6M; type: functional
Method in brief: (§5)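 MDA-MB 231 cells grown in McCoy 5a with 10% newborn calf serum and gentamycin. Replicate plates were switched to 5% serum 1 h before the run. Compounds were added in Me2SO (final 0.1%). Read-out was [3H]thymidine incorporation into TCA-precipitable material.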

[15] = target: T1, Estrogen receptor (Mus musculus); assay: Estrogenic activity in mouse uterotrophic assay at 5 ug as uterus dry weight (mg)/body weight (g) *100; type: functional, tissue-based; method in brief: as §3
[16] = target: T1, Estrogen receptor (Mus musculus); assay: Anti-estrogenic activity in mouse uterotrophic assay at 5 ug as uterus dry weight (mg)/body weight (g) *100; type: functional, tissue-based; method in brief: as §2
[17] = target: T1, Estrogen receptor (Mus musculus); assay: Percent inhibition in anti-uterotrophic assay in mice at 5 ug; type: functional; method in brief: as §2
Rattus norvegicus [18] = assay: Initial DMBA-induced hormone dependent mammary carcinoma tumors in rats at 18 mg/kg; type: functional; method in brief: as §1
[19] = target: T1, Estrogen receptor (Mus musculus); assay: Estrogenic activity in mouse uterotrophic assay at 1 ug as uterus dry weight (mg)/body weight (g) *100; type: functional, tissue-based; method in brief: as §3
MDA-MB-231 [20] = assay: as §4; type: functional; method in brief: as §5; remark: listed apart in the source
MDA-MB-231 [21] = assay: Inhibition of [3H]thymidine incorporation into hormone independent MDA-MB 231 human breast cancer cells at 5x10E-6M; type: functional; method in brief: as §5
[22] = target: T1, Estrogen receptor (Mus musculus); assay: Estrogenic activity in mouse uterotrophic assay at 125 ug as uterus dry weight (mg)/body weight (g) *100; type: functional, tissue-based; method in brief: as §3
[23] = target: T1, Estrogen receptor (Mus musculus); assay: Estrogenic activity in mouse uterotrophic assay at 25 ug as uterus dry weight (mg)/body weight (g) *100; type: functional, tissue-based; method in brief: as §3
[24] = target: T1, Estrogen receptor (Mus musculus); assay: Anti-estrogenic activity in mouse uterotrophic assay at 0.2 ug as uterus dry weight (mg)/body weight (g) *100; type: functional, tissue-based; settings: in the assay text read “at 5 ug” for “at 0.2 ug”; method in brief: as §2
Rattus norvegicus [25] = assay: New tumor development in DMBA-induced hormone dependent mammary carcinoma in rats at 18 mg/kg; type: functional; method in brief: as §1
[26] = target: T1, Estrogen receptor (Mus musculus); assay: Anti-estrogenic activity in mouse uterotrophic assay at 0.04 ug as uterus dry weight (mg)/body weight (g) *100; type: functional, tissue-based; settings: in the assay text read “at 1 ug” for “at 0.04 ug”; method in brief: as §2
Rattus norvegicus [27] = assay: New tumor development in DMBA-induced hormone dependent mammary carcinoma in rats at 2 mg/kg; type: functional; method in brief: as §1
[28] = target: T1, Estrogen receptor (Mus musculus); assay: Percent inhibition in anti-uterotrophic assay in mice at 0.04 ug; type: functional; settings: in the assay text read “at 1 ug” for “at 0.04 ug”; method in brief: as §2
[29] = target: T1, Estrogen receptor (Mus musculus); assay: Estrogenic activity in mouse uterotrophic assay at 0.04 ug as uterus dry weight (mg)/body weight (g) *100; type: functional, tissue-based; method in brief: as §3
MDA-MB-231 [30] = assay: Inhibition of [3H]-thymidine incorporation into hormone independent MDA-MB 231 human breast cancer cells at 5x10E-6M; type: functional; method in brief: as §5
MDA-MB-231 [31] = assay: Inhibition of [3H]thymidine incorporation into hormone independent MDA-MB 231 human breast cancer cells at 1*10^-5 M; type: functional; method in brief: as §5
MDA-MB-231 [32] = assay: (§6) Inhibition of [3H]thymidine incorporation into hormone independent MDA-MB 231 human breast cancer cells at 1x10E-6M; type: functional; method in brief: as §5
MDA-MB-231 [33] = assay: Inhibition of [3H]thymidine incorporation into hormone independent MDA-MB 231 human breast cancer cells at 1x10E-5 M; type: functional; method in brief: as §5
[34] = target: T1, Estrogen receptor (Mus musculus); assay: Percent inhibition in anti-uterotrophic assay in mice at 1 ug; type: functional; method in brief: as §2
MDA-MB-231 [35] = assay: Growth inhibition of hormone independent MDA-MB 231 human breast cancer cells at 5x10E-6M
[36] = target: T1, Estrogen receptor (Mus musculus); assay: Percent inhibition in anti-uterotrophic assay in mice at 0.2 ug; type: functional; settings: in the assay text read “at 5 ug” for “at 0.2 ug”; method in brief: as §2
Rattus norvegicus [37] = assay: Initial DMBA-induced hormone dependent mammary carcinoma tumors in rats at 2 mg/kg; type: functional; method in brief: as §1
MDA-MB-231 [38] = assay: as §6; type: functional; method in brief: as §5; remark: listed apart in the source

SMILES: CCCn1c(-c2c(Cl)cc(O)cc2Cl)cc2c(Cl)cc(O)cc21
Complete remission (Rattus norvegicus [1]): 8%
Progressive tumors (Rattus norvegicus [2]): 23%
Change (Rattus norvegicus [3]): 0%
New tumors (Rattus norvegicus [4]): 9
Change (Rattus norvegicus [5]): 57%
No. of tumors (Rattus norvegicus [6]): 17
Partial remission (Rattus norvegicus [7]): 19%
Static remission (Rattus norvegicus [8]): 50%

inhibition [11]: 25%
inhibition [17]: 2%
inhibition [28]: -7%
inhibition [34]: -7%
inhibition [36]: 2%
SMILES: CCn1c(-c2c(Cl)cc(O)cc2Cl)cc2c(Cl)cc(O)cc21
Effect [9]: 39.3
Effect [10]: 48.7
T/C (MDA-MB-231 [12]): 25%
Effect [13]: 21.7
Complete remission (Rattus norvegicus [1]; 2 mg/kg): 43% and 62% and 56%
T/C (MDA-MB-231 [14]): 88%
Progressive tumors (Rattus norvegicus [2]; 2 mg/kg): 24% and 15% and 16%
Effect [15]: 22.2
Effect [16]: 46.3
No. of tumors (Rattus norvegicus [18]): 20
Effect [19]: 21.5
Change (Rattus norvegicus [3]; 2 mg/kg): 2% and 1% and 0%
Cell no./dish x10E3 (MDA-MB-231 [20]): 36.2 cpm/dish x10E3
Cell no./dish x10E5 (MDA-MB-231 [20]): 9.38
T/C (MDA-MB-231 [20]): 88%
T/C (MDA-MB-231 [21]): 14%
[3H]thymidine incorporation (MDA-MB-231 [21]): 5.8 cpm/dish x10E3
Effect [22]: 40.6
Effect [23]: 45.8
Effect [24]: 46.3
New tumors (Rattus norvegicus [25]): 5
Effect [26]: 48.7
New tumors (Rattus norvegicus [27]): 15
New tumors (Rattus norvegicus [4]): 4
Effect [29]: 19.8
Cell no./dish x10E5 (MDA-MB-231 [30]): 5.44
T/C (MDA-MB-231 [31]): 16%
Cell no./dish x10E3 (MDA-MB-231 [32]): 40.2 cpm/dish x10E3
Cell no./dish x10E5 (MDA-MB-231 [32]): 11.35
T/C (MDA-MB-231 [32]): 106%
Cell no./dish x10E3 (MDA-MB-231 [33]): 6.6 cpm/dish x10E3
Cell no./dish x10E5 (MDA-MB-231 [33]): 2.71
T/C (MDA-MB-231 [35]): 51%
No. of tumors (Rattus norvegicus [6]): 22
Partial remission (Rattus norvegicus [7]; 2 mg/kg): 14% and 15% and 24%
No. of tumors (Rattus norvegicus [37]): 22
T/C (MDA-MB-231 [38]): 98%

Reference: ChEMBL document CHEMBL1122306, “2-(Hydroxyphenyl)indoles: a new class of mammary tumor inhibiting compounds” (1983)
